Activity calls are given as the source filed them. The rule behind the calls is not given here.
Tests used:
[1] = Inhibition of soybean 15-lipoxygenase-1 by UV-visible spectrophotometry; design: species or system Glycine max
In short: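 Soybean 15-LOX-1 (~2 nM) was assayed in 100 mM borate pH 9.2, 0.01% Triton X-100, 10 μM AA, stirred 2 mL at 23°C. Conjugated diene was read at 234 nm.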

[2] = target: T1, Polyunsaturated fatty acid lipoxygenase ALOX15B (Homo sapiens, UniProt O15296); test: Inhibition of human reticulocyte 15-lipoxygenase-2 by UV-visible spectrophotometry; conditions: in the assay text read “epithelial” for “reticulocyte”
T1 sequence (O15296 whole entry): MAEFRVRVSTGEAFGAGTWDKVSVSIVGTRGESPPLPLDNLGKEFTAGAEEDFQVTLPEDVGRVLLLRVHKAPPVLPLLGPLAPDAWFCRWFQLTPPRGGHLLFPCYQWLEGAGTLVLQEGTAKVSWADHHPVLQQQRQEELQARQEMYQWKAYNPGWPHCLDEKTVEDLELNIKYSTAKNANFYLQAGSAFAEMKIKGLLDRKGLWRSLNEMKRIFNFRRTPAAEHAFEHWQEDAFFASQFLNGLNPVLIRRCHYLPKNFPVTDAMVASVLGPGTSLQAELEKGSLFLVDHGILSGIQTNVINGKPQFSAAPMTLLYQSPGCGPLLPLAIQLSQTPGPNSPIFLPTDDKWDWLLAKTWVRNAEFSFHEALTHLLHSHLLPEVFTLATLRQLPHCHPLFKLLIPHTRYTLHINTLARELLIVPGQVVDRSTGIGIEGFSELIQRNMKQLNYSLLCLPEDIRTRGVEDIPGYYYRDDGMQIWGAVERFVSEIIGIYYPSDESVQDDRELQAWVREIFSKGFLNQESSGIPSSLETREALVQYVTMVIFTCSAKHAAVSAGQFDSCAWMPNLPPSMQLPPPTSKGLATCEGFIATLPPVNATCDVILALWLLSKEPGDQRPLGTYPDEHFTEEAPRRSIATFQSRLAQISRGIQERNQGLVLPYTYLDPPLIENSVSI
In short: (§1)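 Enzyme was h15-LOX-2 (~200 nM) or rabbit 15-LOX (~50 nM), in 25 mM HEPES pH 7.5, 0.01% Triton X-100, 10 μM AA, stirred 2 mL at 23°C. Product was monitored at 234 nm.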

[3] = target: T2, Polyunsaturated fatty acid lipoxygenase ALOX15 (Homo sapiens, UniProt P16050); test: Inhibition of human reticulocyte 15-lipoxygenase-1 by UV-visible spectrophotometry
T2 sequence (P16050 whole entry): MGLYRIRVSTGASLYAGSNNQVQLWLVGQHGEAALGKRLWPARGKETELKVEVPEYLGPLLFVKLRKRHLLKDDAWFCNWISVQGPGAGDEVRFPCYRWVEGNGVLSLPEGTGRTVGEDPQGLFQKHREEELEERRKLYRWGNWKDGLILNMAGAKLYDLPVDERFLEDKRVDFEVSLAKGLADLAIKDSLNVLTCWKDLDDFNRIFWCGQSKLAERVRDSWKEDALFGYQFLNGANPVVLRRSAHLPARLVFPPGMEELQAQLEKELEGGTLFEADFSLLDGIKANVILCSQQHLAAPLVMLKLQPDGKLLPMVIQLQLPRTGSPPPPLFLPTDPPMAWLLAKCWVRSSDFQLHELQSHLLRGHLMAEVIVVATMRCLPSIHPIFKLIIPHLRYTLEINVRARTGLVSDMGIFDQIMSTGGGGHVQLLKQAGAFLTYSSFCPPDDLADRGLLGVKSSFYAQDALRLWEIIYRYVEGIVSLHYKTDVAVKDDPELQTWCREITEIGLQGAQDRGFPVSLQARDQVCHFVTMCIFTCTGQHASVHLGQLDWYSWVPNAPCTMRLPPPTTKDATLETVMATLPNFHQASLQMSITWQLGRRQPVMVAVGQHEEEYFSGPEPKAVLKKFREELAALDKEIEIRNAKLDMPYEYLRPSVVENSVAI
In short: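 Purified h15-LOX-1 (~60 nM total protein) in stirred 2 mL reactions at 23°C, 25 mM HEPES pH 7.5, 0.01% Triton X-100, 10 μM AA. Rate followed as conjugated diene formation at 234 nm. IC50 from at least five inhibitor concentrations by hyperbolic saturation fit, triplicate. Weak inhibitors approximated from one-point screen at 25 μM (triplicate).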

[4] = target: T3, Polyunsaturated fatty acid lipoxygenase ALOX15 (Oryctolagus cuniculus, UniProt P12530); test: Inhibition of rabbit reticulocyte 15-LOX by UV-visible spectrophotometry; in short: as §1
T3 sequence (P12530 whole entry): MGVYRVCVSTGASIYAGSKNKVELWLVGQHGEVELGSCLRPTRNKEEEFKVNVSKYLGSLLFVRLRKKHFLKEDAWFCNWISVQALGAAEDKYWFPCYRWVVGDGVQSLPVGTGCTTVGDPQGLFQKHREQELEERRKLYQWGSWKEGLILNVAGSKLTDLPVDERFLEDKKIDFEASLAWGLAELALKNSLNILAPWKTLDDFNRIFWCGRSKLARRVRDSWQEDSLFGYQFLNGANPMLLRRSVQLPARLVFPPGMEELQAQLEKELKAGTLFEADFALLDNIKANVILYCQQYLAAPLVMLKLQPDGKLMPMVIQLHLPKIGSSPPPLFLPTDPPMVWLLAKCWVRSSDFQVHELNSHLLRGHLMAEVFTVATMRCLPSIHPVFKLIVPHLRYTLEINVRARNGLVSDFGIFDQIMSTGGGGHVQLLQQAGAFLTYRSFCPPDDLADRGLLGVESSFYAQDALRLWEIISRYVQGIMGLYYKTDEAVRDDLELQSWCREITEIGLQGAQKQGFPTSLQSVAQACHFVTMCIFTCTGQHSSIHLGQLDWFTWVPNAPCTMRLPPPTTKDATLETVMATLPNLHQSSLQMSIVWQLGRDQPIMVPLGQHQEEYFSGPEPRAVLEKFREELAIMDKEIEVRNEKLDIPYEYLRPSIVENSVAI

[5] = target: T4, Polyunsaturated fatty acid 5-lipoxygenase (Homo sapiens, UniProt P09917); test: Inhibition of human leukocyte 5-lipoxygenase by UV-visible spectrophotometry
T4 sequence (P09917 whole entry): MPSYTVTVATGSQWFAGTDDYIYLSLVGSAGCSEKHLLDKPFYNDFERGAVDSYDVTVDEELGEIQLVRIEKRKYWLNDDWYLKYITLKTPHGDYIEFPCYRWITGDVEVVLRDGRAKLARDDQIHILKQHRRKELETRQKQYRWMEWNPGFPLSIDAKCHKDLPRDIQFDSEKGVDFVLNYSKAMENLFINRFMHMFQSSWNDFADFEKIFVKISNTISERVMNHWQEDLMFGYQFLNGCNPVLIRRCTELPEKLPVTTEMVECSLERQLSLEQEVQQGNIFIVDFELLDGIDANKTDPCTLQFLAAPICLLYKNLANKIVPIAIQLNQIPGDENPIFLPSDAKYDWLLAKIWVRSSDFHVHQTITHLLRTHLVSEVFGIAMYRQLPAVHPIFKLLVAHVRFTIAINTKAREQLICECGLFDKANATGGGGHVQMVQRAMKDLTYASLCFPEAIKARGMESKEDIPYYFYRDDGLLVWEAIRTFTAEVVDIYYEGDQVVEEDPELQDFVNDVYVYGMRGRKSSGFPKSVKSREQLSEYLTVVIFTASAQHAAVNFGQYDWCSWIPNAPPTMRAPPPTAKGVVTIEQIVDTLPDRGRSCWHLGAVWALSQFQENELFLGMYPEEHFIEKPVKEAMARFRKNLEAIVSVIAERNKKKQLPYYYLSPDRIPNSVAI

[6] = target: T5, Polyunsaturated fatty acid lipoxygenase ALOX12 (Homo sapiens, UniProt P18054); test: Inhibition of human platelet 12-lipoxygenase by UV-visible spectrophotometry
T5 sequence (P18054 whole entry): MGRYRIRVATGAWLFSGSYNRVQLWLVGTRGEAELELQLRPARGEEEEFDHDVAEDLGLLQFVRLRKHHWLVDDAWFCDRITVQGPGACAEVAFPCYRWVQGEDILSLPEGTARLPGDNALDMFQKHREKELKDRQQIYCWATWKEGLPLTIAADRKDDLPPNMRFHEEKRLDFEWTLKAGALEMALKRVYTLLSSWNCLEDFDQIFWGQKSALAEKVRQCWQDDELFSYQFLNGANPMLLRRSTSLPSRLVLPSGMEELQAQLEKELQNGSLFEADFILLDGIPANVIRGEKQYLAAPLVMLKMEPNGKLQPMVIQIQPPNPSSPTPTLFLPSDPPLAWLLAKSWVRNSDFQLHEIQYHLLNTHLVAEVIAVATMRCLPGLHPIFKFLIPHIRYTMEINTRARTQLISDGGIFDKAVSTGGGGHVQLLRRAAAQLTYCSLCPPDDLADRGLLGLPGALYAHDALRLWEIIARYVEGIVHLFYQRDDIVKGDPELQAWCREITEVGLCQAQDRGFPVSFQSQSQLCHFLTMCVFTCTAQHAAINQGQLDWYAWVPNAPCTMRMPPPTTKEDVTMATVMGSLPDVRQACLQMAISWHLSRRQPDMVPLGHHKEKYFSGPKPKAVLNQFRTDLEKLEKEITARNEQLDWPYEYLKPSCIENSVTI
In short: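 h12-LOX (~100 nM total protein) in 25 mM HEPES pH 8.0, 0.01% Triton X-100, 10 μM AA, run as stirred 2 mL reactions at 23°C. Diene formation was read at 234 nm.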

[7] = target: T2, Polyunsaturated fatty acid lipoxygenase ALOX15; test: Irreversible inhibition of human reticulocyte 15-lipoxygenase-1 by assessed as equilibrium inhibitor constant
In short: (§2)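 Time-dependent inactivation: h15-LOX-1 or s15-LOX-1 was incubated on ice with neat oxo-lipid oil (no solvent) at ≥5 concentrations for varied times. Residual activity was then measured under the UV 234 nm assay conditions for each enzyme and compared with an enzyme-only control. ka was taken as the slope of ln(% activity) versus time, and Ki and k2 from a replot of ka versus [I].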

[8] = tested on: Glycine max; test: Irreversible inhibition of soybean 15-lipoxygenase-1; in short: as §2
[9] = target: T6, Polyunsaturated fatty acid lipoxygenase ALOX12 (Homo sapiens) (UniProt P18054)
T6 sequence (whole entry): T5 sequence (P18054 whole entry)

[10] = target: T6, Polyunsaturated fatty acid lipoxygenase ALOX12 (Homo sapiens); remark: listed apart in the source

IC50 [1] [µM] | IC50 [2] [µM] | IC50 [3] [µM] | IC50 [4] [µM] | IC50 ([5]; read-out: IC50) [µM] | IC50 [6] [µM] | Ki [7] [µM] | IC50 [5] | Kic [9] [µM] | Kiuc [10] [µM] | SMILES | inhibition [8]
> 100 | > 100 | 3 | > 50 | > 50 | 8 | 36.8 |  |  |  | CCCCC/C=C\CC(=O)/C=C/C=C\C/C=C\CCCC(=O)O | 
> 100 | > 100 | > 25 | > 25 |  | 15 |  | Not Active |  |  | CCCCC/C=C\C/C=C\C/C=C\C=C\C(=O)CCCC(=O)O [5-OXO-ETE] | 
> 100 | > 100 | > 25 | > 50 | > 100 | 1 |  |  | 0.087 | 2.1 | CCCCCC(=O)/C=C/C=C\C/C=C\C/C=C\CCCC(=O)O | 

SMILES | IC50 [1] [µM] | IC50 [2] [µM] | IC50 [3] [µM] | IC50 [4] [µM] | IC50 ([5]; read-out: IC50) [µM] | IC50 [6] [µM] | Ki [7] [µM] | IC50 [5] | Kic [9] [µM] | Kiuc [10] [µM] | inhibition [8]
CCCCCC(=O)/C=C/C=C\CCCCCCCC(=O)O | > 100 | > 100 | > 100 | > 100 | > 100 | > 100 |  |  |  |  | inactive

Source: ChEMBL document CHEMBL3352671, “Inhibitory and mechanistic investigations of oxo-lipids with human lipoxygenase isozymes” (Bioorg Med Chem, 2014)
